Assay results taken from BindingDB's records for doi:10.1021/acs.jmedchem.7b00924 (University of Copenhagen, 2017).
pIC50: −log10 of the molar value.

Target: T1, Sodium- and chloride-dependent betaine transporter (Mus musculus, UniProt P31651)
T1 sequence (P31651 whole entry): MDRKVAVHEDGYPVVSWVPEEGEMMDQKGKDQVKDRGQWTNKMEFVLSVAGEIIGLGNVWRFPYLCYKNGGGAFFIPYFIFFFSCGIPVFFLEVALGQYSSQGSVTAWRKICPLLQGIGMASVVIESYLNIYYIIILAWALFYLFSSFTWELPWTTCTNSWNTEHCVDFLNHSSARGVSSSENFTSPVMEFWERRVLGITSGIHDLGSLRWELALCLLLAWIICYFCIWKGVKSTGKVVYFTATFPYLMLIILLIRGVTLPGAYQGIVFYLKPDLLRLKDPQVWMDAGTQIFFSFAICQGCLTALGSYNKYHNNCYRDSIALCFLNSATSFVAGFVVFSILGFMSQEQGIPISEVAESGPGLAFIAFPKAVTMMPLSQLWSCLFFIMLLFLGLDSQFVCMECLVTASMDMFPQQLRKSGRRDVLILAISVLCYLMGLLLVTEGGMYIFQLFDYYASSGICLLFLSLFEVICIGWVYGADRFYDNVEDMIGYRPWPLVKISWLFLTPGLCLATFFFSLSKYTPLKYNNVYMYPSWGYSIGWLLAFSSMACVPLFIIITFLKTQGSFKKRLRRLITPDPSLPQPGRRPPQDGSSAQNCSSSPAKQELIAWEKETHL
Test: Inhibition of mouse BGT1 expressed in HEK293 cells assessed as reduction in [3H]GABA uptake after 3 mins by scintillation counting method
How it was run: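 HEK293 lines stably expressing a single mouse GAT subtype, kept under blasticidin-S (5 µg/mL) selection. Cells were assayed about 24 h after plating with 30 nM [3H]GABA plus varying compound concentrations for 3 min at 37 °C in HBSS buffered with 20 mM HEPES (1 mM CaCl2, 1 mM MgCl2, pH 7.4). Cells were washed ice-cold and radioactivity counted. IC50 came from sigmoidal variable-slope fits.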

- pIC50: 3.90
SMILES: O=C(NC1CCN(Cc2cccc(OC(F)(F)F)c2)CC1)c1ccc(Cl)cc1Cl
